Data set [1] deals with T1, Estrogen receptor (Rattus norvegicus) (UniProt P06211).
T1 sequence (whole entry): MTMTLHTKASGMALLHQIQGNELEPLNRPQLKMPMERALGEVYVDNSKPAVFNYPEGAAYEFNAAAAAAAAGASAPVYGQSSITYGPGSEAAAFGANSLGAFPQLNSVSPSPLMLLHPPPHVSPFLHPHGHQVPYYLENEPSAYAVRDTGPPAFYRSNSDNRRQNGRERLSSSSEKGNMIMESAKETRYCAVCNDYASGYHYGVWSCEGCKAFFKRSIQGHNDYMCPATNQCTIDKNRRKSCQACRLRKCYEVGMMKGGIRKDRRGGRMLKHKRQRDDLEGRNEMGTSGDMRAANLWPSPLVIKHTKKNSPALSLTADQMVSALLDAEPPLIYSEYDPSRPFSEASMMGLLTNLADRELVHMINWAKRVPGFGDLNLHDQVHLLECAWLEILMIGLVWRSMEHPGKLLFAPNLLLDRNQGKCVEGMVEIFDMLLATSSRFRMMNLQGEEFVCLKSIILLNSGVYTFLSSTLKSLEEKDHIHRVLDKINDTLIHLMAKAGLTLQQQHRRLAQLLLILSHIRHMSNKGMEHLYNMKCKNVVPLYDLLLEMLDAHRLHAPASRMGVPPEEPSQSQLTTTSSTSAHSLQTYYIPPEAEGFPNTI
The experiment in a line: Displacement of [3H]-estradiol from estrogen receptor in rat uterine cytosol at 10^-4 to 10^-10 M after 16 hrs relative to estradiol. As to conditions: Uterus.

Data set [2] in a line: Drug metabolism in rat uterine nuclear fraction assessed as 3-(4-((1R,2S)-6-hydroxy-2-phenyl-1,2,3,4-tetrahydronaphthalen-1-yl)phenoxy)propane-1,2-diol level at 25 ug, sc after 18 hrs by TLC analysis. The note with it: in vivo. The data set is classed as ADME, organism-based.
The nature of data set [3]: Drug metabolism in rat uterine nuclear fraction assessed as metabolite level at 25 ug, sc after 13 hrs by TLC analysis. The data set is classed as ADME, organism-based. The note with it: in vivo. The procedure, abridged:
(§1)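 Immature rats given tritiated antiestrogen, 25 μg sc per rat. At 1 and 13 h, serum was prepared and extracted with ethyl acetate. Uteri were homogenized, the nuclear pellet washed three times, then extracted with ethanol. Extracts were concentrated, run on silica gel TLC in anesthetic ether–ethanol (98:2), and radioactivity counted by liquid scintillation.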

Data set [4] is described as follows: Drug metabolism in rat uterine nuclear fraction assessed as 1-(p-Hydroxyphenyl)-2-phenyl-6-methoxy-1,2,3,4-tetrahydronaphthalene level at 25 ug, sc after 18 hrs by TLC analysis. The data set is classed as ADME, organism-based. The note with it: in vivo.
In a further data set the test system is Serum. The experiment in a line: Drug metabolism in rat serum assessed as metabolite level at 25 ug, sc after 1 hr by TLC analysis. As to conditions: in vivo. The data set is classed as ADME, organism-based. The procedure, abridged: as §1
Data set [5] in a line: Drug metabolism in rat uterine nuclear fraction assessed as (5R,6S)-5-(4-hydroxyphenyl)-6-phenyl-5,6,7,8-tetrahydronaphthalen-2-ol level at 25 ug, sc after 18 hrs by TLC analysis. The data set is classed as ADME, organism-based. As to conditions: in vivo.
Data set [6] can be described thus: Drug metabolism in rat uterine nuclear fraction assessed as metabolite level at 25 ug, sc after 1 hr by TLC analysis. The data set is classed as ADME, organism-based. The note with it: in vivo. The procedure, abridged:
as §1

The nature of data set [7]: Drug uptake in rat estrogen receptor expressing uterine at 25 ug, sc after 13 hrs by high salt sucrose density gradient analysis in presence of unlabeled estradiol. The data set is classed as ADME, organism-based, Uterus. As to conditions: in vivo. The procedure, abridged: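 Rats pretreated 1 h in vivo with 5 μg unlabeled estradiol or saline vehicle, then given 25 μg tritiated antiestrogen sc. Uteri excised; washed 800g nuclear pellet extracted 1 h at 0 °C with buffer containing 0.4 M KCl. Extract charcoal-dextran treated, ¹⁴C ovalbumin and γ-globulin markers added. High-salt sucrose gradients spun 17 h, 4 °C, 270000g; 5S binding read.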

The nature of data set [8]: Drug metabolism in rat uterine nuclear fraction assessed as 1-[p-(2,3-Dihydroxyphenyl)phenyl]-2-phenyl-6-methoxy-1,2,3,4-tetrahydronaphthalene level at 25 ug, sc after 18 hrs by TLC analysis. The data set is classed as ADME, organism-based. The note with it: in vivo.

Molecules are shown by their SMILES.

Regarding `CC[C@H](c1ccc(O)cc1)[C@@H](CC)c1ccc(O)cc1`, in data set [1], the RBA worked out at 300.
On the same count and under the same terms, in the case of `COc1ccc2c(c1)CC[C@@H]1[C@@H]2CC[C@]2(C)[C@@H](O)CC[C@@H]12` it was 3.
On the same count and under the same terms, in the case of `COc1ccc2c(c1)CC[C@H](c1ccccc1)[C@@H]2c1ccc(O)cc1` it was 0.24; in that of `OCC(O)COc1ccc([C@@H]2c3ccc(O)cc3CC[C@@H]2c2ccccc2)cc1` (stereo partly specified), 39.1; in that of `Oc1ccc([C@@H]2c3ccc(O)cc3CC[C@@H]2c2ccccc2)cc1`, 29.8.
With `COc1ccc2c(c1)CC[C@H](c1ccccc1)[C@@H]2c1ccc(OCC(O)CO)cc1` (mixture of isomers), the Drug metabolism entry (in data set [2]; in data set [3]; in data set [4]; in the data set on Serum; in [5]; in data set [6]) was “metabolite_detected” each time. In addition, the Drug metabolism result in data set [7] and in data set [8] was “metabolite_detected” in each case. In addition, the RBA in [1] was determined as 0.1.
As for `CC[C@H](c1ccc(O)cc1)[C@@H](CC)c1ccc(OC)cc1` (relative stereo), the RBA in data set [1] amounted to 19.3.
In [1], `CC[C@H](c1ccc(O)cc1)[C@@H](CC)c1ccc(OCC(O)CO)cc1` (relative stereo) registered an RBA of 6.9.

Source of the values: ChEMBL document CHEMBL3244378, “Antiestrogens and antiestrogen metabolites: preparation of tritium-labeled (+/-)-cis-3-[p-(1,2,3,4-tetrahydro-6-methoxy-2-phenyl-1-naphthyl)phenoxyl]-1,2-propanediol (U-23469) and characterization and synthesis of a biologically important metabolite” (J Med Chem, 1979).
